Data: ChEMBL document CHEMBL4145466, “Design, synthesis, and biological evaluation of novel combretastatin A-4 thio derivatives as microtubule targeting agents” (Eur J Med Chem, 2018)
Active and inactive are the calls of the source. The calls are words filed in the database; no cut-off is given here.

Tests used:
[1] = test system: Tubulin; assay: Inhibition of tubulin polymerization in human HaCaT cells assessed as perturbation in cytoskeleton structure at 1 uM after 24 hrs by ELISA; format: cell-based
[2] = test system: HaCaT; assay: Induction of apoptosis in human HaCaT cells after 24 hrs by FITC Annexin V/propidium iodide staining-based FACScan flow cytometric analysis; format: cell-based
Outline: (§1)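 After 24 h of compound exposure, 1 × 10^6 cells were labelled with annexin V-FITC and PI for 15 min at 25 °C in the dark. They were read on a FACScan with 488 nm excitation, detecting FITC at 525 nm and PI at 620 nm. Results are mean ± SD of three independent experiments, with Dunnett's test against control.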

[3] = Inhibition of porcine tubulin polymerization after 1 hr by spectrophotometric analysis; set-up: species or system Sus scrofa
Outline: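 Polymerization was started by shifting from 4 °C to 37 °C, and absorbance was followed at 37 °C for 60 min. The vehicle served as control.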

[4] = target: T1, Tubulin (Homo sapiens) (UniProt P68371+Q9H4B7+P0DPH7+P68366+Q13509+Q71U36+P04350+Q3ZCM7+P07437+P68363+Q9BQE3+Q6PEY2+Q13885+Q9BVA1+Q9BUF5); assay: Inhibition of tubulin polymerization in human HeLa cells assessed as perturbation in cytoskeleton structure at 1 uM after 24 hrs by Hoechst 33258/FITC staining-based flow cytometric analysis; format: cell-based
[5] = test system: Tubulin; assay: Inhibition of tubulin polymerization in human HaCaT cells assessed as micronuclei formation at 1 uM after 24 hrs by Hoechst 33258/FITC staining-based […]; format: cell-based
Outline: (§2)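 Cells seeded at 12.5 × 10^4 per well and exposed to 1 µM compound for 24 h. Nuclei were stained with Hoechst 33258 (10 µg/mL, 30 min, 37 °C), then fixed in 4% formaldehyde/PBS (15 min, RT). Cells were permeabilized with 1% Triton X-100, blocked with 2% BSA/PBS for 1 h, and incubated with anti-α-tubulin-FITC (1:50) overnight at 4 °C. Imaged by fluorescence microscopy.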

[6] = test system: SK-OV-3; assay: Induction of apoptosis in human SKOV3 cells assessed as increase in histone-associated DNA fragments in mononucleosomes at 0.1 uM after 24 hrs by ELISA; format: functional, cell-based
Outline: (§3)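 Cells (2 × 10^4) were incubated for 24 h at 0.1, 0.5 or 1 µM, lysed and centrifuged. Supernatants went onto a streptavidin plate with anti-histone-biotin and anti-DNA-peroxidase for 2 h, followed by ABTS for 30 min and a reading at 405 nm. Nucleosome content was expressed as an enrichment factor, as mean ± SD of three experiments.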

[7] = test system: MDA-MB-231; assay: Induction of apoptosis in human MDA-MB-231 cells after 24 hrs by FITC Annexin V/propidium iodide staining-based FACScan flow cytometric analysis; format: functional, cell-based; outline: as §1
[8] = test system: MDA-MB-231; assay: Cytotoxicity against human MDA-MB-231 cells after 48 hrs by MTT assay; format: functional, cell-based; settings: MDA-MB-231, 48 h
Outline: (§4)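 Cells in DMEM with 10% FBS were plated at 2 × 10^4 per well and left overnight, then treated for 48 h at 0.6–20 µM (six concentrations) from 10 mM DMSO stocks. MTT was added for 2 h, and formazan was dissolved in DMSO and read at 570 nm. Viability was expressed as % of control, with IC50 taken from dose-response curves. Results are mean ± SD of three independent experiments.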

[9] = target: T1, Tubulin (Homo sapiens); assay: Inhibition of tubulin polymerization in human SKOV3 cells assessed as perturbation in cytoskeleton structure at 1 uM after 24 hrs by Hoechst 33258/FITC staining-based flow cytometric analysis; format: cell-based; outline: as §2
[10] = target: T1, Tubulin (Homo sapiens); assay: Inhibition of tubulin polymerization in human MDA-MB-231 cells assessed as perturbation in cytoskeleton structure at 1 uM after 24 hrs by Hoechst 33258/FITC staining-based flow cytometric analysis; format: cell-based
[11] = target: T1, Tubulin (Homo sapiens); assay: Inhibition of tubulin polymerization in human MCF7 cells assessed as micronuclei formation at 1 uM after 24 hrs by ELISA; format: cell-based
[12] = test system: MCF7; assay: Induction of apoptosis in human MCF7 cells assessed as increase in histone-associated DNA fragments in oligonucleosomes at 0.1 uM after 24 hrs by ELISA; format: functional, cell-based; outline: as §3
[13] = test system: A-431; assay: Induction of apoptosis in human A431 cells assessed as increase in histone-associated DNA fragments in oligonucleosomes at 0.1 uM after 24 hrs by ELISA; format: functional, cell-based; outline: as §3
[14] = test system: A-431; assay: Cytotoxicity against human A431 cells after 48 hrs by MTT assay; format: functional, cell-based; settings: A-431, 48 h; outline: as §4
[15] = test system: A549; assay: Cytotoxicity against human A549 cells after 48 hrs by MTT assay; format: functional, cell-based; settings: A549, 48 h
[16] = test system: HeLa; assay: Induction of apoptosis in human HeLa cells assessed as increase in histone-associated DNA fragments in mononucleosomes at 0.1 uM after 24 hrs by ELISA; format: functional, cell-based; outline: as §3
[17] = target: T1, Tubulin (Homo sapiens); assay: Inhibition of tubulin polymerization in human A431 cells assessed as chromatin condensation at 1 uM after 24 hrs by Hoechst 33258 staining-based fluorescence microscopic analysis; format: cell-based
Outline: (§5)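 Cells were seeded at 12.5 × 10^4 per well and treated at 1 µM for 24 h. They were stained with Hoechst 33258 (10 µg/mL, 30 min, 37 °C), fixed in 4% formaldehyde, permeabilized with 1% Triton X-100 and blocked in 2% BSA. Anti-α-tubulin-FITC (1:50) was applied overnight at 4 °C, and cells were imaged by fluorescence microscopy.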

[18] = test system: A-431; assay: Induction of apoptosis in human A431 cells assessed as increase in histone-associated DNA fragments in mononucleosomes after 24 hrs by ELISA; format: functional, cell-based; outline: as §3
[19] = target: T1, Tubulin (Homo sapiens); assay: Inhibition of tubulin polymerization in human MCF7 cells assessed as chromatin condensation at 1 uM after 24 hrs by Hoechst 33258 staining-based fluorescence microscopic analysis; format: cell-based; outline: as §2
[20] = test system: HeLa; assay: Induction of apoptosis in human HeLa cells assessed as increase in histone-associated DNA fragments in oligonucleosomes after 24 hrs by ELISA; format: functional, cell-based; outline: as §3
[21] = test system: HaCaT; assay: Induction of apoptosis in human HaCaT cells assessed as increase in histone-associated DNA fragments in oligonucleosomes after 24 hrs by ELISA; format: cell-based; outline: as §3
[22] = test system: HeLa; assay: Cell cycle arrest in human HeLa cells assessed as accumulation of cells at G2/M phase at 0.1 to 1 uM after 24 hrs by propidium iodide staining-based FACS analysis; format: functional
Outline: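 Cells were seeded at 5 × 10^5 per well in DMEM with 10% FBS and left overnight, then exposed to 0.1, 0.5 or 1 µM for 24 h. DMSO served as the negative control and 50 nM camptothecin as the positive control. Cells were trypsinized, fixed in 70% ethanol for 30 min at 4 °C, stained with 50 µg/mL PI plus 100 µg/mL RNase A for 30 min in the dark, and analysed by flow cytometry. Results are mean ± SD of three experiments, compared by ANOVA with Dunnett's test.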

[23] = test system: Tubulin; assay: Inhibition of tubulin polymerization in human HaCaT cells assessed as chromatin condensation at 1 uM after 24 hrs by Hoechst 33258 staining-based fluorescence microscopic analysis; format: cell-based; outline: as §5

Row | SMILES | inhibition (INH) [1] | Activity [2] | IC50 [3] | inhibition [4] | inhibition (INH) [5] | Activity [7] | IC50 [8] | inhibition [9] | inhibition [10] | inhibition [11] | IC50 [14] | IC50 [15] | other results
1 | COc1ccc(-c2ocnc2-c2cc(OC)c(SC)c(OC)c2)cc1O | Active | Dose-dependent effect | 1050 nM | Active | Active | Dose-dependent effect | 710 nM | Active | Active | Active | 250 nM | > 20000 nM | Activity [6]: Active; Activity [12]: Active; Activity [13]: Active; Activity [16]: Active
2 | COc1ccc(-c2ocnc2-c2cc(Br)c(OC)c(OC)c2)cc1SC | Active | Dose-dependent effect | 850 nM | Active | Active | Dose-dependent effect | 920 nM | Active | Active | Active | 430 nM | > 20000 nM | inhibition [17]: Active; Activity [18]: Dose-dependent effect; inhibition [19]: Active; Activity [20]: Dose-dependent effect; Activity [21]: Dose-dependent effect; Activity [22]: Dose-dependent effect; inhibition (INH) [23]: Active
